Consider 19 compounds from PMC6022754 (Bioorganic & medicinal chemistry letters, 2017).

The nature of data set [1]: BJ cell cytotoxicity counter screen. The data set is classed as cell-based. To be noted: human, BJ cells (normal human foreskin fibroblast cell line).
The nature of data set [2]: computed physicochemical properties. To be noted: LipE = pCC50 (HT29) – logD (at pH 7.4). Put shortly: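 Lipophilic efficiency: CC50 taken from whole-cell HT29 growth-inhibition screening, not an enzymatic target-based assay. The value is converted to pCC50, and logD at pH 7.4 is subtracted from it.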
Data set [3] deals with PC3 prostate cancer cell line. In words: quantitative high-throughput screening, PC3 cell growth inhibition. The data set is classed as cell-based. To be noted: PC3 cells, vs SSA (1).
For data set [4], the system named is MDA-MB-231 breast cancer cell line. Put plainly: quantitative high-throughput screening, MDA-MB-231 cell growth inhibition. The data set is classed as cell-based. To be noted: MDA-MB-231 cells, vs SSA (1).
The subject of data set [5] is HT29 colorectal carcinoma cell line. In words: quantitative high-throughput screening, HT29 cell growth inhibition. The data set is classed as cell-based. As to conditions: HT29 cells, vs SSA (1).
The test system of data set [6] is human colon tumor xenograft. As to conditions: human colon tumor xenograft model; cited from earlier work.

Turning to `CCN(CC)CCCNC(=O)CC1=C(C)/C(=C/c2ccc(SC)cc2)c2ccc(F)cc21` [Compound 4], the EC50 in data set [1] was above 7.57 µM.

Consider `CC1=C(CC(=O)NCCCN(C)C)c2cc(F)ccc2/C1=C\c1nc2ccccc2s1` [Compound 33], for which the EC50 in data set [1] was above 7.57 µM.

`CC1=C(CC(=O)NCCN2CCCC2)c2cc(F)ccc2/C1=C\c1nc2ccccc2s1` [Compound 61]: in data set [1], the EC50 was above 7.57 µM. In data set [2], this compound displayed a LipE above 3.

As for `CSc1ccc(/C=C2/C(C)=C(CC(=O)N3CCN(c4ccncc4)CC3)c3cc(F)ccc32)cc1` [Compound 46], the concentration for a half-maximal effect (EC50) in data set [1] is above 7.57 µM.

Consider `CSc1ccc(/C=C2/C(C)=C(CC(=O)N3CCCN(C)CC3)c3cc(F)ccc32)cc1` [Compound 50], for which, in data set [1], the EC50 is above 7.57 µM.

`CSc1ccc(/C=C2/C(C)=C(CC(=O)NCCCN(C)C)c3cc(F)ccc32)cc1` [Compound 2]: in data set [3], the “reduction of activity compared to lead compound 1, PC3” value is 2 fold. Besides, the “reduction of activity compared to lead compound 1, MDA-MB-231” value in data set [4] came to 2 fold. Also, the “reduction of activity compared to lead compound 1, HT29” value in data set [5] worked out at 4 fold.

Take `CSc1ccc(/C=C2/C(C)=C(CC(=O)NCCN(C)C)c3cc(F)ccc32)cc1` [Compound 1, sulindac sulfide amide]: the LipE in data set [2] amounted to 1.78. In data set [6], the “in vivo antitumor activity” value is “comparable to sulindac”.

For `COc1cc(/C=C2/C(C)=C(CC(=O)N(C)CCN(C)C(=O)[C@@H](N)C(C)C)c3cc(F)ccc32)cc(OC)c1OC` [Compound 89], in data set [1], the EC50 is above 7.57 µM.

Compound `CSc1ccc(/C=C2/C(C)=C(CC(=O)N3CCN(CCN(C)C)CC3)c3cc(F)ccc32)cc1` [Compound 45] had an EC50 in data set [1] above 7.57 µM.

Turning to `CC1=C(CC(=O)NCc2ccccc2)c2cc(F)ccc2/C1=C\c1ccc([S+](C)[O-])cc1` (centres unmarked) [Compound 79], the EC50 in data set [1] was above 7.57 µM.

For the compound `CSc1ccc(/C=C2/C(C)=C(CC(=O)NCCC3CCCN3C)c3cc(F)ccc32)cc1` (centres unmarked) [Compound 41], the LipE in data set [2] is on record as above 3.

Take `CSc1ccc(/C=C2/C(C)=C(CC(=O)N3CCC[C@H]3CN3CCCC3)c3cc(F)ccc32)cc1` [Compound 43]: the EC50 in data set [1] is above 7.57 µM.

The compound `CSc1ccc(/C=C2/C(C)=C(CC(=O)N3CCN(CCCN(C)C)CC3)c3cc(F)ccc32)cc1` [Compound 44] showed an EC50 in data set [1] above 7.57 µM.

Turning to `COc1cc(/C=C2/C(C)=C(CC(=O)N3CCN(c4ccncc4)CC3)c3cc(F)ccc32)cc(OC)c1OC` [Compound 59], the EC50 in data set [1] was above 7.57 µM.

As to `CSc1ccc(/C=C2/C(C)=C(CC(=O)N(C)CCN(C)C)c3cc(F)ccc32)cc1` [Compound 5], in data set [1], the EC50 was above 7.57 µM.

In data set [1], `CC1=C(CC(=O)N(C)CCN(C)C)c2cc(F)ccc2/C1=C\c1nc2ccccc2s1` [Compound 35] registered an EC50 above 7.57 µM.

`CSc1ccc(/C=C2/C(C)=C(CC(=O)NCc3ccccc3)c3cc(F)ccc32)cc1` [Compound 72]: in data set [3], the “reduction of activity compared to lead compound 1, PC3” value is recorded as 4 fold. Besides, in data set [4], the “reduction of activity compared to lead compound 1, MDA-MB-231” value is reported as 1.5 fold. Moreover, in data set [5], the “reduction of activity compared to lead compound 1, HT29” value stood at 4 fold.

In data set [1], `CC1=C(CC(=O)N2CCN(CCCN(C)C)CC2)c2cc(F)ccc2/C1=C\c1nc2ccccc2s1` [Compound 62] returned an EC50 above 7.57 µM. The LipE in data set [2] is listed as above 3.

The compound `CC1=C(CC(=O)N2CCN(c3ccncc3)CC2)c2cc(F)ccc2/C1=C\c1nc2ccccc2s1` [Compound 63] returned an EC50 in data set [1] above 7.57 µM.
